In experiment [1] the target is Peroxiredoxin-1 (Homo sapiens) (UniProt Q06830). The experiment is described as follows: Binding affinity to recombinant wild type Prx1 (unknown origin) expressed in human HEK293T cells at 1 uM incubated for 20 hrs by Western blot analysis.
Experiment [2] concerns BALL-1. Briefly: Induction of ROS production in human BALL-1 cells incubated for 30 mins by DCFH-DA staining based flow cytometry analysis. It counts as functional, cell-based. The conditions noted are these: dose 1-10 µM. Summed up: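 Cells (2×10⁵) loaded with 10 μM DCFH-DA for 10 min, then exposed to 1, 5 or 10 μM compound, DMSO vehicle, or 50 μM H2O2 for 30 min. Pellets resuspended in PBS; DCF fluorescence by flow cytometry (ex 488/em 530 nm). Fluorescence normalized to control; mean of two independent measurements, error as range.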

Experiment [3] relates to BALL-1. The experiment is described as follows: Cytotoxicity against human BALL-1 cells assessed as reduction in cell viability incubated for 24 hrs by WST-8 assay. It counts as functional, cell-based. The conditions noted are these: BALL-1, 24 h. Summed up: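 BALL-1 cells (RPMI 1640, 10% FBS, 37 °C, 5% CO2) seeded at 10,000 cells/well, exposed to a concentration range for 24 h, 0.1% DMSO. WST-8 reagent added, 2 h at 37 °C, absorbance 450 nm. Growth inhibition taken as sample/control absorbance ratio; IC50 reported as mean ± SD.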

Experiment [4] addresses Peroxiredoxin-1 (Homo sapiens) (UniProt Q06830). The experiment is described as follows: Retention of chaperone activity of oxidized Prx1 (unknown origin) assessed as decrease in heat-induced citrate synthase aggregation at 25 uM incubated for 20 mins by light scattering assay.
In experiment [5] the test system is BALL-1. Briefly: Induction of apoptosis in human BALL-1 cells at 5 uM pretreated with GSH for 1.5 hrs followed by compound addition and measured after 24 hrs by annexin-V-FITC and PI staining based flow cytometry analysis. It counts as functional, cell-based. Summed up: (§1)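 BALL-1 cells (2×10⁵) pretreated 1.5 h at 37 °C with DMSO, 250 μM DTT, 1.5 mM GSH or 250 μM NAC, then ±5 μM compound for 24 h. Stained with annexin V-FITC (HEPES–NaOH/NaCl/CaCl2 buffer pH 7.4, 10 min), then 2 μg/mL PI; flow cytometry. Late apoptotic (annexin V+/PI+) percentage; octuplicate, mean ± SD, Tukey HSD.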

The target in experiment [6] is Peroxiredoxin-1 (Homo sapiens) (UniProt Q06830). The experiment is described as follows: Inhibition of recombinant Prx1 (unknown origin) assessed as reduction in peroxidase activity at 50 uM incubated for 30 mins followed by H2O2 addition and measured after 20 mins by PEROXsay assay kit method relative to control; values are per cent of control. The conditions noted are these: time 50.0 min.

For experiment [7], the system named is BALL-1. Briefly: Induction of apoptosis in human BALL-1 cells at 5 uM pretreated with NAC for 1.5 hrs followed by compound addition and measured after 24 hrs by annexin-V-FITC and PI staining based flow cytometry analysis. It counts as functional, cell-based. Summed up:
as §1

Experiment [8] deals with BALL-1. Briefly: Induction of apoptosis in human BALL-1 cells at 5 uM pretreated with DTT for 1.5 hrs followed by compound addition and measured after 24 hrs by annexin-V-FITC and PI staining based flow cytometry analysis. Format: functional, cell-based. Summed up: as §1

SMILES strings stand for the structures. The source made the active and inactive calls. The calls are words filed in the database; no cut-off is given here.

Chain of Peroxiredoxin-1 (Homo sapiens) (Q06830 whole entry, looked up): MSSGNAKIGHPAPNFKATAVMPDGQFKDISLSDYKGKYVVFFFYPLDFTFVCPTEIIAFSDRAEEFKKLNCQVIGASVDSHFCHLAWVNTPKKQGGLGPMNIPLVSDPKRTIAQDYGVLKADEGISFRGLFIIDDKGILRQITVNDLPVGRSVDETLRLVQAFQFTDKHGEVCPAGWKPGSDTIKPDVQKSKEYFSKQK

As to `CC1(O)NC(=O)[C@@]2(C(=O)CCCCCCCCCCCNC(=O)CCCC[C@@H]3SC[C@@H]4NC(=O)N[C@@H]43)O[C@@H]12` (stereo partly specified), the result in experiment [1] was Active.
On to `CCCCCCCCCCCC(=O)[C@]12O[C@H]1C(C)(O)NC2=O` (stereo partly specified), for which the Activity entry in the experiment on BALL-1 [2] was “Dose-Dependent Effect”. For the same molecule, the concentration for half-maximal inhibition (IC50) with BALL-1 [3] came out at 4410 nM. In addition, the result in experiment [4] was Active. The result in the experiment with BALL-1 [5], in the experiment on BALL-1 [7] and in the experiment on BALL-1 [8] was inactive. Moreover, the residual activity in experiment [6] is 56%.
Take `[O-][n+]1c(CBr)c(CBr)[n+]([O-])c2ccccc21`: the IC50 in the experiment on BALL-1 [3] was 1050 nM. For the same molecule, the result in experiment [4] was Active. For the same molecule, the residual activity in experiment [6] was determined as 33%.
